The test system of the data set is MS2 coat protein. The data set is described as follows: apparent Kd, MS2 coat protein; higher = weaker binding; RNA-MaP array; FMN 200 µM where present. The method in brief:
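The apparent Kd is reported as the median of filtered per-cluster binding-curve fits. To get these curves, designs transcribed by stalled E. coli RNA polymerase on Illumina sequencing-chip clusters were titrated with SNAP-549-labelled MS2 coat protein from 0.7 or 1.5 nM, doubling to 3 µM. Titrations were run without and then with constant ligand in 100 mM Tris-HCl pH 7.5, 80 mM KCl, 4 mM MgCl2, BSA, DTT, yeast tRNA and Tween-20, and green signal was normalised to red-channel RNA signal and control-cluster median Fmax.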

The mark [1] stands for this setting: designed as: OFF switch for flavin mononucleotide, no ligand.
[2] abbreviates: ligand present: flavin mononucleotide, designed as: OFF switch for flavin mononucleotide.
[3] abbreviates: designed as: ON switch for flavin mononucleotide, no ligand.
Setting [4] is: ligand present: flavin mononucleotide, designed as: ON switch for flavin mononucleotide.

Take “AAAAACCGAGGAUAUACAUGAGGAUCACCCAUGUCAAAAAAAAAAAAAAAAAAAAAAGGUAGAAGGCGGAAAAA”: the apparent Kd – broadly, the concentration giving half-maximal binding under the conditions of the assay – runs as follows: under setting [1], 64.3 nM; under setting [2], 57.9 nM.

“GGGCCGGUGGAGAAGGAGCGUGCGAAACGCAUGCUAGGAUAUCCACAUGAGGAUCACCCAUGUGGGAAUAUCUGGUUUUCACAG”: the “apparent Kd” value by setting is: under setting [1], 3.85 nM; under setting [2], 4.65 nM.

Regarding “GAGGAACAUGAGGAUCACCCAUGUGAGGAUAUGCAUAGUGAGCUAGUAGACGUUUAUUGCAGAAGGUACACUGA”, the “apparent Kd” value amounted to 31.4 nM under setting [1] and 23.6 nM under setting [2].

As for “AAUUUAAUACAUGAGGAUCACCCAUGUAAUACUUGUAAGAUCAAGGAUAUCAGCUCGAUUAGAGCUGAGAAGGUGAUCACAUGU”, the “apparent Kd” value runs as follows: under setting [3], 73.1 nM; under setting [4], 204 nM.

With “CUGAUGUGAGGAUAUCGGGCUACGGCCAGGCCGCUAGCAUUCGAGAAGGCACAUGAGGAUCACCCAUGUGAGAA”, the “apparent Kd” value by setting is: under setting [1], 25.4 nM; under setting [2], 39.8 nM.

Turning to “ACAUGCGGAUGAGGAUAUUCAUCCAUGAGGAUAGAAGAAGGCAUACAUGAGGAUCACCCAUGUAUACACAUGAGGAUCCCUUAU”, the “apparent Kd” value is, setting by setting: under setting [1], 59 nM; under setting [2], 137 nM.

Consider “GUCAUGUCAGGAUAUGCUUAUGAUGAGUGCUCAGACAUGAUGCAGAAGGGACAUGAGGAUCACCCAUGUACUGA”, for which the “apparent Kd” value was 22.4 nM under setting [1] and 26.8 nM under setting [2].

For the sequence “AGCGAGGUAGGAUAUACAUGAGGAUCACCCAUGUGCUUGCAUGGCGUGGAACAUCGUAGUAGAAGGGCCGCGCC”, the “apparent Kd” value was determined as 20.4 nM under setting [1] and 40.2 nM under setting [2].

As to “UUAUAAAAGCAGAAGGGCCGAUUAAGGAUCCGCAUGGCGCUGGACAUGAGGAUCACCCAUGUAAGGCAGGAUAUGCAAAAUAAG”, the “apparent Kd” value is, setting by setting: under setting [1], 458 nM; under setting [2], 24.8 nM.

On to “GCGCACUAAGUGAGGAUAUCGAUUUUUUUUAGGAUCGAGAAGGCACAUGAGGAUCACCCAUGUUUGACGUGCGC”, for which the “apparent Kd” value under setting [1] worked out at 15.5 nM and the “apparent Kd” value under setting [2] is 15.2 nM.

Turning to “AAAAAACAUGAGGAUCACCCAUGUGAGGAUAUCUGUAUUCAAUCCUCGGAUUGAAUACAGAGAAGGCACAUGGG”, the “apparent Kd” value by setting is: under setting [1], 26.6 nM; under setting [2], 26.9 nM.

As for “GCCAUCCUAUGAGGAUAUGACACCGAAACGGUGUCAGAAGGCAUGUCGAUAGACAUGAGGAUCACCCAUGUUUACAGGAUGGCA”, the “apparent Kd” value came to 132 nM under setting [3] and 22 nM under setting [4].

In the case of “CAUUAAUUAAUUAGUUUAUACAUACAGGAUAUGUUACAUGAGGAUCACCCAUGUUUACAUGGGAUACAGAAGGGUAAAUAAAGA”, the “apparent Kd” value is, setting by setting: under setting [1], 477 nM; under setting [2], 310 nM.

As to “GCAUCCAUAGUGAGGAUAUACCUCUGGAUACAUAGGUAGAAGGCACAUGAGGAUCACCCAUGUUCCUAGGAUGC”, the “apparent Kd” value reads like this: under setting [1], 20.2 nM; under setting [2], 40.1 nM.

In the case of “UCUGGAGGAAAACAGACGAAGUGGCCAGAAGGUGAAUGCCACAUGAGGAUCACCCAUGUUUCGAUCAAGGAUAUGGUUUCUCAC”, the “apparent Kd” value under setting [3] was 185 nM and the “apparent Kd” value under setting [4] was determined as 72.4 nM.

In the case of “GUAGCUACAUGAGGAUCACCCAUGUAGGAUAUCGCUAUUGUAAUCAUGAAACAUGAUUACAAUAGCGAGAAGGACGUUAGCUAC”, the “apparent Kd” value was determined as 6.31 nM under setting [1] and 7.31 nM under setting [2].

Regarding “GGUACGCAUGUAGGAUAUCGAGCUCAAAGAGCUCGAGAAGGACAUGAGGAUCACCCAUGUCGUCACAGACAGUGACGGCGUACC”, the “apparent Kd” value by setting is: under setting [1], 20 nM; under setting [2], 38.7 nM.

In the case of “UGGACGACCCGAGGAUAUCAAAGGCCCGGGUAAGUUCCUCAGACAUGAGGAUCACCCAUGUUAAAUGAGAAGGCGGGUAGCCGA”, the “apparent Kd” value is 203 nM under setting [1] and 268 nM under setting [2].

On to “GGAUAGGACAGAGGAUAUACGUGCUAGAGAUACUAGCAAAAUUCCCUCACAUGAGGAUCACCCAUGUAGAAGGCUGUCCUAUCG”, for which the “apparent Kd” value reads like this: under setting [1], 5.68 nM; under setting [2], 49.6 nM.

Regarding “GGAUAGUGAGGAUAUCGAUGUUAGGAGGAGUAGAUAGGAGGCGAGAAGGCACAUGAGGAUCACCCAUGUAUGGA”, the “apparent Kd” value by setting is: under setting [1], 58.7 nM; under setting [2], 45.5 nM.

With “AUUAAUUAAUUAAUACAUGAGGAUCACCCAUGUAAUAAGAUCUAGGAUAUCAGCUCGAUUAGAGCUGAGAAGGAGAUCACAUGU”, the “apparent Kd” value under setting [3] came out at 46.8 nM and the “apparent Kd” value under setting [4] is 39.5 nM.

Regarding “UGUCUGAUCUAAUAACAUGAGGAUCACCCAUGUGUUCACAACUAGGAUAUCGAUUGUUAAGACGUCGAGAAGGAGUAUACAUUA”, the “apparent Kd” value by setting is: under setting [1], 39 nM; under setting [2], 53.5 nM.

With “GGAGGACAUCAAUACAUGAGGAUCACCCAUGUCGAAUGAUAUGAGGAUAUGCAUCGGAAAACGAUGUAGAAGGCAUAGUCCUCC”, the “apparent Kd” value under setting [3] was found to be 15.1 nM and the “apparent Kd” value under setting [4] stood at 6.06 nM.

Regarding “GUCGGAAACGACAAUGAUAGGACUGAGGAUAUACAUAAAUAAUCCUCUACAUGAGGAUCACCCAUGUAGAAGGCAGUCCUAUCU”, the “apparent Kd” value under setting [1] was found to be 19 nM and the “apparent Kd” value under setting [2] came to 24.6 nM.

Take “GUCAGCUCGUGAGGAUAUACAACACUGCUUCGGCUGUGUAUUAAGAUCACAUGAGGAUCACCCAUGUAGAAGGCACGAGCUGAU”: the “apparent Kd” value is 13.5 nM under setting [1] and 202 nM under setting [2].

For the sequence “GGAUUGAAUGAGGAUAUCGUAUUAGGUGUAAUGCGAGAAGGCAUGACAUGAGGAUCACCCAUGUAGUGUGGGUU”, the “apparent Kd” value by setting is: under setting [1], 509 nM; under setting [2], 772 nM.

For the sequence “AUCAGCUCGUCAGGAUAUACGUCACUGCGUCAGCAGUGUGGUAAGAUCACAUGAGGAUCACCCAUGUAGAAGGGACGAACUGAU”, the “apparent Kd” value by setting is: under setting [1], 13.6 nM; under setting [2], 292 nM.

In the case of “AUGUGGUGCGUAGGAUAUCAUUGAGGGUCACCCUGAGAAGGACGUGAGGACAUGAGGAUCACCCAUGUGGAUCACCCAUGUCAU”, the “apparent Kd” value is, setting by setting: under setting [1], 245 nM; under setting [2], 288 nM.

For “GGUUGGCGAGGAUAUACAUGAGGAUCACCCAUGUGGUCCUGUGGCAAAAAAAACCUUUGUAGAAGGCGCGGGUC”, the “apparent Kd” value amounted to 354 nM under setting [1] and 285 nM under setting [2].

Turning to “UGGUACAUCGGAGGAUAUCAUGUAGAUACAUGAGGAUCACCCAUGUCGAUGGAGACAUCGGAGAUUGAGAAGGCCGAUGUACCU”, the “apparent Kd” value runs as follows: under setting [3], 612 nM; under setting [4], 31.7 nM.

With “AGAAACAGAGGAUAUCGCGGACAGCACAUGAGGAUCACCCAUGUGAUGCUCCGCGGGCCGCGAGAAGGCUGAAAUG”, the “apparent Kd” value under setting [1] worked out at 15.1 nM and the “apparent Kd” value under setting [2] is 36.8 nM.

Turning to “CCUAGUCACUCACAUGAGGAUCACCCAUGUCGGUGCCGCCGACAGGAUAUCUAAAUGUAAAAUCUAGAGAAGGGUCGAACCAUC”, the “apparent Kd” value under setting [3] is 455 nM and the “apparent Kd” value under setting [4] is 609 nM.

In the case of “AUAUGAAAGAUAGGAUAUACUGAGGUUGAAUGGGUAGAAGGAUCGAUAGUGAAGAAUACAUGAGGAUCACCCAUGUUGUGGAUU”, the “apparent Kd” value reads like this: under setting [3], 556 nM; under setting [4], 209 nM.

“GGUGCAUAUGAGAAGGCGGUCAUGAAACAUGAUCGAGGAUAUCAUGUAAACAUGAGGAUCACCCAUGUAUGGGAAUAAUGCACC”: the “apparent Kd” value runs as follows: under setting [3], 238 nM; under setting [4], 16 nM.

With “GCUUUACUGGUCAGGAUAUACAUUUGCUACUCUUUGUAGAAGGGACAUGAGGAUCACCCAUGUACUUUACAUUC”, the “apparent Kd” value is, setting by setting: under setting [1], 15.3 nM; under setting [2], 16.6 nM.

For the sequence “GGUACCAUCACAGGAUAUGCUUUCCUUUGGGAAGCAGAAGGGUGUAACAUGAGGAUCACCCAUGUGGUGCCAGGGCGUGGGCCC”, the “apparent Kd” value under setting [3] came to 212 nM and the “apparent Kd” value under setting [4] was 19.2 nM.

On to “UGCAUGUAAGGAUAUGCACUGCGCGAGCCUGACUCGCAAAGGCAGAAGGUACAUGAGGAUCACCCAUGUGAGAA”, for which the “apparent Kd” value came out at 72.6 nM under setting [1] and 64.6 nM under setting [2].

Regarding “CCUGUGUGAGGAUAUCUACGCCAUGUCUUUGACAUGGCGCAAGAGAAGGCACAUGAGGAUCACCCAUGUACUUC”, the “apparent Kd” value reads like this: under setting [1], 22.6 nM; under setting [2], 135 nM.

“UCUAUGUAGAUUCGUCAAUACAGUAAGGAUAUGAGAUACAUGAGGAUCACCCAUGUGCAUGUGGAUUAGAAGGUACAAUUAACU”: the “apparent Kd” value by setting is: under setting [1], 83.7 nM; under setting [2], 73.9 nM.

Take “AGAAACUACGAGAAGGACAUGUGGUCCAAAAGAAACAUGAGGAUCACCCAUGUAGGAUAUCGUAGUUUCAGGAUCGUGAGAUCA”: the “apparent Kd” value reads like this: under setting [1], 280 nM; under setting [2], 56.8 nM.

As to “CGAUUUACUGAGGAUAUUGCAUCACCCGACUGAUAAGAAGGCAGAACAUGAGGAUCACCCAUGUGGGUACUCAC”, the “apparent Kd” value was 80.5 nM under setting [1] and 91.1 nM under setting [2].

On to “CCUAAGGAGGCAGGAUAUAGUGUGGUGGCCGGGCUCCCACGGCGAGCGGCACUAGAAGGGUCGUUACAUGAGGAUCACCCAUGU”, for which the “apparent Kd” value is 12.7 nM under setting [3] and 11.6 nM under setting [4].

For the sequence “UGAAAUCAUGUAGGAUAUGCAUGGCGAAGCUACGCAGAAGGACAUGAGGAUCACCCAUGUUAUAGCUACUCAGUUCGGUGGCAA”, the “apparent Kd” value is, setting by setting: under setting [1], 38.5 nM; under setting [2], 195 nM.

For the sequence “UCGUAUAUACAAGGAUAUCAAUUAUUGCUAAAUUCAACAUGAGGAUCACCCAUGUAACUAUGGAGUGAGAAGGUGUAAUGACUU”, the “apparent Kd” value reads like this: under setting [3], 504 nM; under setting [4], 476 nM.

Take “CAGCUCGUGUGAGGAUAUGCCGCCGUUUCGGCUGCAGAAGGUGCUACGUUACAUGAGGAUCACCCAUGUCUCUGUUGUUUCGUU”: the “apparent Kd” value is, setting by setting: under setting [3], 23.5 nM; under setting [4], 20.6 nM.

For the sequence “AAUAAUAAGGAGGAUAUCGUAUCGGAGACGAUACGAGAAGGCUUAACAUGAGGAUCACCCAUGUUCCUCAAUAA”, the “apparent Kd” value under setting [1] stood at 35 nM and the “apparent Kd” value under setting [2] amounted to 76.7 nM.

With “AAUGAAUUCGAGAAGGGAGAUGUGGCACUUGUUUCGAAGUUGUGAUCACUCAGGAUAUCGAAACAUGAGGAUCACCCAUGUAAA”, the “apparent Kd” value under setting [3] came out at 273 nM and the “apparent Kd” value under setting [4] came to 17.5 nM.

In the case of “CCCACGUGUGCAGGAUAUCCCACGAGCACAACAUGAGGAUCACCCAUGUACCUGAGUCUCGGAACGGAGAAGGGUACAUGUUAU”, the “apparent Kd” value under setting [3] stood at 72.4 nM and the “apparent Kd” value under setting [4] was 69.1 nM.

The values are drawn from the EternaBench riboswitch data.
